The text below walks through data of ChEMBL document CHEMBL1122340, “11,12-secoprostaglandins. 6. Interphenylene analogues of acylhydroxyalkanoic acids and related compounds as renal vasodilators” (1983).

The subject of experiment [1] is Canis familiaris. The experiment can be described thus: Percentage change in renal resistance in anesthetized dogs. Format: functional, Canis lupus familiaris. Summed up:
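Anesthetized dogs, femoral artery and vein catheterized for BP and iv injection; at least 30 min recovery after surgery. Mean renal blood flow and mean arterial BP sampled at 1-min intervals over a 30-min control period, then 500 µg/kg given iv bolus in aqueous solution as Na salt, monitored 30 min more. Renal resistance = mean BP / mean RBF. Two dogs per compound; saline placebo in three dogs.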

Experiment [2] concerns Canis familiaris. As to the kind of experiment: Mean heart rate in conscious dog at 1-2 hr after 5 mg/kg (po) compound administration. Format: functional, Canis lupus familiaris. Put shortly: (§1)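 Conscious dogs, 3 per group. Dose 5 mg/kg given orally in a gelatin capsule; lactose capsule as placebo. Renal blood flow (flow meters), arterial pressure (transducer) and heart rate recorded digitally every 2 min through a 30-min predrug control period and 5 h postdose. Readings averaged for the control period and for each posttreatment hour; means ± SE.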

Experiment [3] deals with Canis familiaris. The experiment can be described thus: Mean arterial blood pressure in conscious dog at 3-4 h after 5 mg/kg (po) compound administration. Format: functional, Canis lupus familiaris. Summed up:
as §1

The subject of experiment [4] is Canis familiaris. As to the kind of experiment: Mean arterial blood pressure in conscious dog at 0-1 hr after 5 mg/kg (po) compound administration. Format: functional, Canis lupus familiaris. Put shortly: as §1
Experiment [5] relates to Canis familiaris. The experiment can be described thus: Mean heart rate in conscious dog at 3-4 h after 5 mg/kg (po) compound administration. Format: functional, Canis lupus familiaris. Summed up: as §1
Experiment [6] has as its system Canis familiaris. As to the kind of experiment: Mean heart rate in conscious dog at 2-3 hr after 5 mg/kg (po) compound administration. Format: functional, Canis lupus familiaris. Summed up: as §1
The subject of experiment [7] is Canis familiaris. The experiment can be described thus: Mean renal blood flow (RBF) in conscious dog at 4-5 hr after 5 mg/kg (po). Format: functional, Canis lupus familiaris, Kidney. Put shortly: as §1
Experiment [8] relates to Canis familiaris. The experiment can be described thus: Mean arterial blood pressure in conscious dog at 1-2 hr after 5 mg/kg (po) compound administration. Format: functional, Canis lupus familiaris. Put shortly:
as §1

The test system of experiment [9] is Canis familiaris. The experiment can be described thus: Mean renal blood flow (RBF) in conscious dog at 1-2h after 5 mg/kg (po). Format: functional, Canis lupus familiaris, Kidney. Summed up:
as §1

The subject of experiment [10] is Canis familiaris. The experiment can be described thus: Mean heart rate in conscious dog at 0-1 hr after 5 mg/kg (po) compound administration. Format: functional, Canis lupus familiaris. Put shortly: as §1
Experiment [11] has as its system Canis familiaris. As to the kind of experiment: Mean renal blood flow (RBF) in conscious dog at 2-3 hr after 5 mg/kg (po). Format: functional, Canis lupus familiaris, Kidney. Summed up: as §1
For experiment [12], the system named is Canis familiaris. The experiment can be described thus: Mean renal blood flow in (RBF) conscious dog at 3-4 hr after 5 mg/kg (po). Format: functional, Canis lupus familiaris, Kidney. Summed up:
as §1

Experiment [13] deals with Canis familiaris. As to the kind of experiment: Mean arterial blood pressure in conscious dog at 2-3 h after 5 mg/kg (po) compound administration. Format: functional, Canis lupus familiaris. Put shortly: as §1
Experiment [14] relates to Canis familiaris. The experiment can be described thus: Mean arterial blood pressure in conscious dog at 4-5 h after 5 mg/kg (po) compound administration. Format: functional, Canis lupus familiaris. Summed up:
as §1

Experiment [15] deals with Canis familiaris. The experiment can be described thus: Mean renal blood (RBF) flow in conscious dog at 0-1 hr after 5 mg/kg (po). Format: functional, Canis lupus familiaris, Kidney. Summed up: as §1
Experiment [16] has as its system Canis familiaris. As to the kind of experiment: Mean heart rate in conscious dog at 4-5 hr after 5 mg/kg (po) compound administration. Format: functional, Canis lupus familiaris. Summed up:
as §1

As to `CCCCCC(O)CCCN(CCCc1ccc(C(=O)O)cc1)S(C)(=O)=O` (stereo unspecified), in the experiment on Canis familiaris [1], the Change is on record as 5%.
With `CCCCCC(O)CCCC(CCCCc1ccc(C(=O)O)cc1)C(C)=O` (stereo unspecified), the Change in the experiment on Canis familiaris [1] is given as 18%.
The same measure, in the same setting: under `CC(=O)C(CCCc1ccc(C(=O)O)cc1)CCCC1(O)CCCCC1` (stereo unspecified) stands -42%.
On the same count and under the same terms, under `CS(=O)(=O)N(CC#CC1(O)CCCCC1)CCCc1ccc(C(=O)O)cc1` stands -10%.
Turning to `CCCCCC(O)CCCC(CCCc1ccc(C(=O)O)cc1)C(C)=O` (stereo unspecified), the HR in the experiment on Canis familiaris [2] is recorded as 73 beats min-1; with Canis familiaris [5], 64 beats min-1; with Canis familiaris [6], 74 beats min-1; with Canis familiaris [10], 74 beats min-1; in the experiment with Canis familiaris [16], 68 beats min-1. The MABP in the experiment on Canis familiaris [3] is 95 mmHg; with Canis familiaris [4] it was 116 mmHg; with Canis familiaris [8] it was 106 mmHg; in the experiment on Canis familiaris [13], 97 mmHg; with Canis familiaris [14] it was 106 mmHg. For the same molecule, the RBF worked out at 124 mL/min in the experiment on Canis familiaris [7]; 194 mL/min in the experiment with Canis familiaris [9]; 173 mL/min in the experiment with Canis familiaris [11]; 139 mL/min with Canis familiaris [12]; 137 mL/min with Canis familiaris [15]. Also, the Change with Canis familiaris [1] is on record as -47%.
As for `CCCCCC(O)CCCC(CCCc1cccc(C(=O)O)c1)C(C)=O` (stereo unspecified), the Change with Canis familiaris [1] is -20%.
The same measure, in the same setting: under `CCCCCC(O)CCCC(CCCCc1ccccc1C(=O)O)C(C)=O` (stereo unspecified) stands 19%; under `CS(=O)(=O)N(CCCc1ccc(C(=O)O)cc1)CCCC1(O)CCCCC1`, -7%.
Same read-out and setting: under `CCCCCC(O)CCCC(CCCc1ccc(C(=O)O)cc1)C(C)O` (stereo unspecified) stands -19%; under `CCCCCC(O)CCCC(Cc1ccc(CCC(=O)O)cc1)C(C)=O` (stereo unspecified), 13%.
On the same count and under the same terms, under `CCCOCC(O)CCCC(CCCc1ccc(C(=O)O)cc1)C(C)=O` (stereo unspecified) stands -43%.
